For assay [1], the target named is T1, Melatonin receptor type 1B (Homo sapiens) (UniProt P49286).
T1 sequence (whole entry): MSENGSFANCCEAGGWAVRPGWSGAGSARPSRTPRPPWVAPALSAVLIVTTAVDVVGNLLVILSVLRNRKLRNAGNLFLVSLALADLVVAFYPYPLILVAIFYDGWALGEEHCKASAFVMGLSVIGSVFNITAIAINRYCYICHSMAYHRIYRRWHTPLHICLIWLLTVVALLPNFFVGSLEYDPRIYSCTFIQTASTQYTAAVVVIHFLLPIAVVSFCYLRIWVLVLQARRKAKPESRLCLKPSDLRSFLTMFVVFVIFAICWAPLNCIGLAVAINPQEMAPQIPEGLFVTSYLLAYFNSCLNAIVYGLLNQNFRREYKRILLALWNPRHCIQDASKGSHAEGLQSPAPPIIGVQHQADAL
Briefly: Agonist activity at human recombinant melatonin receptor-2 expressed in CHO cells assessed as decrease of cAMP level after 10 mins by HTRF assay relative to melatonin. It counts as functional, cell-based.

Assay [2] addresses 5-hydroxytryptamine receptor 2B (Homo sapiens) (UniProt P41595). As to the kind of experiment: Binding affinity to 5HT-2B receptor (unknown origin) at 10 uM.
The nature of assay [3]: Induction of primary neuronal stem cell differentiation derived from subgranular zone of dentate gyrus of Wistar rat hippocampus assessed as upregulation of TuJ1 expression incubated for 7 days followed by 48 hrs incubation in presence of serum and absence of EGF by DAPI staining-based fluorescence microscopic analysis. The assay is classed as functional, tissue-based. As to conditions: Primary neuron. The method, boiled down:
(§1)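 Neurospheres came from the SGZ of the dentate gyrus of adult male Wistar rats (8-12 weeks). They were grown in DMEM/F12 with 10 ng/mL EGF, 10 ng/mL FGF and B27. After 3 days, cultures were treated with compounds for 7 days. They were then plated on poly-L-lysine coverslips for 48 h with serum and without growth factors. Cells were immunostained for TuJ1 and MAP-2 with DAPI nuclei. Positive cells were counted by fluorescence microscopy in five NS per condition over three independent experiments. Untreated cultures gave basal values.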

Assay [4] in a line: Induction of primary neuronal stem cell maturation derived from subgranular zone of dentate gyrus of Wistar rat hippocampus assessed as upregulation of MAP-2 expression incubated for 7 days by DAPI staining-based fluorescence microscopic analysis. Conditions: Primary neuron. The assay is classed as functional. The method in brief:
as §1

Assay [5] has as its target T2, Peroxisome proliferator-activated receptor gamma (Homo sapiens) (UniProt P37231).
T2 sequence (whole entry): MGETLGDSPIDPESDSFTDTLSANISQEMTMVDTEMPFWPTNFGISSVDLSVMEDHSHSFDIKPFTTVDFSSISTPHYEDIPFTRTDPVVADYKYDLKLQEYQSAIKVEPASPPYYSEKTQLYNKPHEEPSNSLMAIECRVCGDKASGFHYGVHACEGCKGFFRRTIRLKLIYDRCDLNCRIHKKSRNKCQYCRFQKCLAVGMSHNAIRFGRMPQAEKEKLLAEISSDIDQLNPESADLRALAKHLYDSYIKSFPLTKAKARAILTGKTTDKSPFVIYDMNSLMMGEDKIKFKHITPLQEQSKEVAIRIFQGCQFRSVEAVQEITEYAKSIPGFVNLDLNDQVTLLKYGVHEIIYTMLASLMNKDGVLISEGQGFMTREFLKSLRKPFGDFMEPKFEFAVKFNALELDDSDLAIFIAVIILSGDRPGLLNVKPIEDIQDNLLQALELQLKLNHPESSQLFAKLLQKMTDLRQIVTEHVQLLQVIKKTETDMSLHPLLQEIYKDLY
As to the kind of experiment: Binding affinity to PPARgamma (unknown origin) at 10 uM.

Assay [6] can be described thus: Induction of primary neuronal stem cell maturation derived from subgranular zone of dentate gyrus of Wistar rat hippocampus assessed as upregulation of MAP-2 expression at 10 uM incubated for 7 days by DAPI staining-based fluorescence microscopic analysis in presence of melatonin receptor antagonist luzindole. It counts as functional, tissue-based. As to conditions: Primary neuron. The method in brief: as §1

Assay [7] has as its target T1, Melatonin receptor type 1B (Homo sapiens). As to the kind of experiment: Agonist activity at human melatonin receptor-2 transfected in CHO cell membranes after 1 hr by GTPgammaS binding assay relative to melatonin. The assay is classed as functional. The method, boiled down: (§2)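 CHO membranes (20 µg/mL) stably expressing human MT1 or MT2 in 20 mM HEPES pH 7.4, 100 mM NaCl, 3 µM GDP, 3 mM MgCl2, 20 µg/mL saponin. Incubated with 0.2 nM [35S]GTPγS for 1 h at rt, then filtered. Non-specific binding defined with 10 µM GTPγS. Seven concentrations in duplicate; EC50 and Emax fitted.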

Assay [8] has as its target 5-hydroxytryptamine receptor 2A (Homo sapiens) (UniProt P28223). Briefly: Binding affinity to 5HT-2A receptor (unknown origin) at 10 uM.
In assay [9] the target is T3, Melatonin receptor type 1A (Homo sapiens, UniProt P48039). Briefly: Displacement of 2-[125I]-iodomelatonin from human melatonin receptor-1 transfected in CHO cell membranes after 120 mins.
Assay [10] concerns the target Cannabinoid receptor 2 (Homo sapiens) (UniProt P34972). Briefly: Binding affinity to CB2 receptor (unknown origin) at 10 uM.
In assay [11] the target is T3, Melatonin receptor type 1A. As to the kind of experiment: Agonist activity at human melatonin receptor-1 transfected in CHO cell membranes after 1 hr by GTPgammaS binding assay. The assay is classed as functional.
The target in assay [12] is Sodium-dependent serotonin transporter (Homo sapiens) (UniProt P31645). Briefly: Binding affinity to SERT (unknown origin) at 10 uM.
Assay [13] addresses T3, Melatonin receptor type 1A. As to the kind of experiment: Agonist activity at human melatonin receptor-1 transfected in CHO cell membranes after 1 hr by GTPgammaS binding assay relative to melatonin. The assay is classed as functional. The method, boiled down:
as §2

The target in assay [14] is T4, 5-hydroxytryptamine receptor 2C (Homo sapiens) (UniProt P28335).
T4 sequence (whole entry): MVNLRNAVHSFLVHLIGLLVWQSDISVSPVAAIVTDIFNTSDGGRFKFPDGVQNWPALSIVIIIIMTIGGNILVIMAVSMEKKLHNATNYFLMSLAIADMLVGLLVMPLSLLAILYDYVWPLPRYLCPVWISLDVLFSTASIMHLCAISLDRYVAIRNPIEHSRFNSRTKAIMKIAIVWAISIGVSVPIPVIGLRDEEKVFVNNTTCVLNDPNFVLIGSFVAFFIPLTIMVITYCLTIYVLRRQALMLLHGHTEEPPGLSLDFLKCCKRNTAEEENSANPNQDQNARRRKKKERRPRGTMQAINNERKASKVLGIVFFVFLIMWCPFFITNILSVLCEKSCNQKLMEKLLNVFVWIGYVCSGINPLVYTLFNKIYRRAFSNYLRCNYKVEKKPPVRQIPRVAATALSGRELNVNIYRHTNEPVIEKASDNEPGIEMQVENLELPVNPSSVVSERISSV
As to the kind of experiment: Binding affinity to 5HT-2C receptor (unknown origin) at 10 uM.

Assay [15] addresses T5, Melatonin receptor type 1B (Homo sapiens, UniProt P49286).
T5 sequence (P49286 whole entry): T1 sequence (whole entry)
As to the kind of experiment: Displacement of 2-[125I]-iodomelatonin from human melatonin receptor-2 transfected in CHO cell membranes after 120 mins.

SMILES strings stand for the structures. Active and inactive are the calls of the source. The rule behind the calls is not given here.

T3 sequence (P48039 whole entry): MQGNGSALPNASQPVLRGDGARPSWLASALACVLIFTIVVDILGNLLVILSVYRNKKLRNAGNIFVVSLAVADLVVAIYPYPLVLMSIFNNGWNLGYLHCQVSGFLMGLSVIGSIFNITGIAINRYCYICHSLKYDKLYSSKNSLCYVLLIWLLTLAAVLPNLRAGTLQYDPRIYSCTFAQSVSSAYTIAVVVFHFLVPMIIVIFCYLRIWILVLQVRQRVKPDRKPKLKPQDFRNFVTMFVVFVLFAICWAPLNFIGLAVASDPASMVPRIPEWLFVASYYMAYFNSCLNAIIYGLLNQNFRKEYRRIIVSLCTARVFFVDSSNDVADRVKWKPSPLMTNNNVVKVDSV
5-hydroxytryptamine receptor 2B (Homo sapiens), sequence (P41595 whole entry): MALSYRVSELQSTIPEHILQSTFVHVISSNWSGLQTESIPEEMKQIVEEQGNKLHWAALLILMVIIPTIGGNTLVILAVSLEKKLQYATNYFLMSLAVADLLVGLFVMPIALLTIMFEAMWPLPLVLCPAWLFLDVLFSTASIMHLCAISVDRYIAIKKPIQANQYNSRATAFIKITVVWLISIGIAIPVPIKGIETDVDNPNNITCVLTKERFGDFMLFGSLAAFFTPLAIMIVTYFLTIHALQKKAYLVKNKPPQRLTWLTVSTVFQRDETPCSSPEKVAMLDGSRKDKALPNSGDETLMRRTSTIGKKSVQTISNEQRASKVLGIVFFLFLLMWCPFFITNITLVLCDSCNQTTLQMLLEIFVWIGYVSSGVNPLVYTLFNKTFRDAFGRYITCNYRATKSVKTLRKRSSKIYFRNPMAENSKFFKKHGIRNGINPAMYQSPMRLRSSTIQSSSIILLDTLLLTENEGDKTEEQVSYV
Cannabinoid receptor 2 (Homo sapiens), sequence (P34972 whole entry): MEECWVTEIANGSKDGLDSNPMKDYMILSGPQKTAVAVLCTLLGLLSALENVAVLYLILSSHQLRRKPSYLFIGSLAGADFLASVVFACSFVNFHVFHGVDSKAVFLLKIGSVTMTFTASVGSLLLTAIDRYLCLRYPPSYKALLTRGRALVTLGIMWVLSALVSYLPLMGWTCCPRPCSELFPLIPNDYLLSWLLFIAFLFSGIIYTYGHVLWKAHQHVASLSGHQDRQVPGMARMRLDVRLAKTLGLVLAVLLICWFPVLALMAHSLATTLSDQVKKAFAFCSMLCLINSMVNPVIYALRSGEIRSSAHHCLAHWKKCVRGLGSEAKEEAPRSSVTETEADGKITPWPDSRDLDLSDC
Sodium-dependent serotonin transporter (Homo sapiens), sequence (P31645 whole entry, looked up): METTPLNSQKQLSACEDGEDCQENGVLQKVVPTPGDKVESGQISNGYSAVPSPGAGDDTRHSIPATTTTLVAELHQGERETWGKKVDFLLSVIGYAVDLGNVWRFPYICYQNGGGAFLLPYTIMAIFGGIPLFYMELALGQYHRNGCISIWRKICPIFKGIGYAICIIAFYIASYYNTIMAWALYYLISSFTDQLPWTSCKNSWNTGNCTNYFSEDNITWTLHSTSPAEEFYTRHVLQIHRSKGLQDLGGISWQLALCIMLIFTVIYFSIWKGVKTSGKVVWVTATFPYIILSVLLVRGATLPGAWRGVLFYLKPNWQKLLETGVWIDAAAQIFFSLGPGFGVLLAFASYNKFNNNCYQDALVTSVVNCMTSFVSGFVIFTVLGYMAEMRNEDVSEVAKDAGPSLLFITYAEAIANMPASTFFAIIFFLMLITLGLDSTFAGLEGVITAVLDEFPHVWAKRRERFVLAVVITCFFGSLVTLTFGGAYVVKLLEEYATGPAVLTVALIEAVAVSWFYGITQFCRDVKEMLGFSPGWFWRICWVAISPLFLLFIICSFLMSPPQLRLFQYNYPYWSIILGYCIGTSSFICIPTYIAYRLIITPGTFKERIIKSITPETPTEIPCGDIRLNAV
5-hydroxytryptamine receptor 2A (Homo sapiens), sequence (P28223 whole entry): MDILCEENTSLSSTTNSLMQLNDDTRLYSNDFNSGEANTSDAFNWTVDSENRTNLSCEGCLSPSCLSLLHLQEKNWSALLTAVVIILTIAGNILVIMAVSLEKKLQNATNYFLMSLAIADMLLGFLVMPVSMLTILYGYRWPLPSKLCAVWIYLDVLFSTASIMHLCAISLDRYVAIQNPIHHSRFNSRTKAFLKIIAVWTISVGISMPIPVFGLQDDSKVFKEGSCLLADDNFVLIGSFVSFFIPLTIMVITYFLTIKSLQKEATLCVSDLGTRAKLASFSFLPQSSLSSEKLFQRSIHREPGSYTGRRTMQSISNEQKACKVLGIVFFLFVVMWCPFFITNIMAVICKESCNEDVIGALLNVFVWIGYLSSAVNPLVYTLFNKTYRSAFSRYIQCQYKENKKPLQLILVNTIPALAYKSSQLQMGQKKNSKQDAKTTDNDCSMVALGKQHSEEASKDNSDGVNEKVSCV

For `COc1ccc2[nH]cc(CCc3nnc(C)o3)c2c1`, the Emax in assay [1] amounted to 92%; in [7] it was 32%; in [13], 19%. In addition, the outcome in assay [2], in assay [5], in assay [6], in assay [8], in assay [10] and in assay [12] was inactive. Besides, the outcome in assay [14] was inactive. Further, the Activity result in assay [3] and in [4] was “Dose-dependent effect” throughout. The Ki worked out at 709 nM in assay [9] and 190 nM in assay [15]. This compound gave an EC50 in assay [11] of 961 nM.

The values above are taken from ChEMBL document CHEMBL3580567 (J Med Chem, 2015).
